Compound activity (PubChem)
Only a selection was taken, and hits are over-represented in it overall.
IDH1 R132H inh: IDH1 R132H (human) inhibition; IDH1 R132H reductase, diaphorase/resazurin fluorescence, 60 min; inhibition, % at 10 µM; actives 0.18% (n = 70,000); in the data active means inhibition above about 34%; inconclusive means no clear call, values can overlap the other calls; inactive means below about 11%;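 further: 0% = DMSO and 100% = no enzyme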
T cruzi growth-1: T. cruzi proliferation inhibition; actives 5.9% (n = 77,000); T. cruzi beta-gal in NIH3T3, GalScreen luminescence, 90 h; inhibition, % at 8.34 µM; AID 624255;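 active means mean inhibition above about 93%, with at least 55% of replicates each passing it, limit read from the data, passing the limit was not always enough; inconclusive means only one of those two conditions holds; inactive means neither condition holds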
KDM4C inh: KDM4C (human) demethylase inhibition; actives 0.15% (n = 96,000); Q9H3R0; inhibition, % at 12.5 µM; AID 720574; GST-KDM4C 2-372, H3K9me3 peptide, LANCE TR-FRET;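 active means mean replicate inhibition above about 25%, with at least 55% of replicates also reaching it, limit read from the data, passing the limit was not always enough; inconclusive means only one of those two conditions met; inactive means neither condition met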
Target sequence (Q9H3R0 2-372 limits assumed): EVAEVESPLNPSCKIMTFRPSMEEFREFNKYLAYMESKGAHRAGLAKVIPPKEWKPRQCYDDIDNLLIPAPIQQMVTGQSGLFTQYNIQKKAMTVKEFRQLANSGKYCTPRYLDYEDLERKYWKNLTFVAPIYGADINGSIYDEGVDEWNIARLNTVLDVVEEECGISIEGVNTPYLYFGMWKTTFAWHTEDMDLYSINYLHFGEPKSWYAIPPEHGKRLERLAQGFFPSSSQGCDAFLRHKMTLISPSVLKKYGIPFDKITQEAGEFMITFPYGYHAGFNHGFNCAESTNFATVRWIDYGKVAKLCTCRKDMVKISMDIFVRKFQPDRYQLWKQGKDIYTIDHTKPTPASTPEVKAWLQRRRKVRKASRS
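material = GST-tagged GASC-1 (JMJD2C) catalytic fragment, aa 2-372 | amount = enzyme final amount 10 nM | medium = HEPES buffer, pH 7.5, plus ascorbate | also added = H3K9me3 peptide substrate, Fe(II), 2-oxoglutarate | dosing = single dose | times = 30 min demethylation and 1 h detection at room temperature | detection = LANCE TR-FRET | read-out basis = Fall in 671/618 emission ratio as inhibition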
T cruzi growth-2: Trypanosoma cruzi proliferation inhibition; shares compounds with T cruzi growth-1; T. cruzi beta-gal in NIH3T3, GalScreen luminescence, 90 h; actives 72% (n = 5,600); AID 651739; inhibition, % at 8.35 µM;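 active means mean replicate inhibition above about 95% and at least 55% of replicates individually reaching it, limit read from the data; inconclusive means only one of the two criteria is met; inactive means neither criterion is met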
T cruzi growth-3: inhibitors of T. cruzi proliferation; shares compounds with T cruzi growth-1; T. cruzi beta-gal in NIH3T3, GalScreen luminescence, 90 h; inhibition, % at 2.09 µM; actives 21% (n = 5,600);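 active means mean inhibition above about 95%, with at least 55% of replicates also reaching it, limit read from the data; inconclusive means meets just one of the two conditions; inactive means meets neither condition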;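 further: plate controls were neutral control median for no effect and positive control median for full effect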
NIH3T3 tox: kills mouse NIH/3T3 fibroblasts | shares compounds with T cruzi growth-1 | NIH/3T3 viability, CellTiter-Glo ATP luminescence, 90 h | cytotoxicity (signal decrease), % at 8.35 µM | actives 14% (n = 5,600) | AID 651742;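 active means mean signal decrease across replicates above about 35% based on untreated-well scatter, with enough replicates individually passing, limit read from the data; inconclusive means no rule stated though some were filed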;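 further: 0% = median of neutral control wells and 100% = median of positive control wells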
NIH3T3 tox 2: cytotoxicity in mouse NIH/3T3 fibroblasts; NIH/3T3 viability, CellTiter-Glo ATP luminescence, 90 h; actives 56% (n = 5,600); shares compounds with T cruzi growth-1; AID 651744; inhibition, % at 24.9 µM;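 active means mean loss of cell viability signal at or above a set limit, and enough replicates individually reaching it; inconclusive means meets only the mean limit or only the replicate share; inactive means meets neither condition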;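 further: 0% = median of neutral control wells and 100% = median of positive control wells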
* = called active by the depositor; ? = inconclusive; / = not tested or not shown.

SMILES | IDH1 R132H inh | T cruzi growth-1 | KDM4C inh | T cruzi growth-2 | T cruzi growth-3 | NIH3T3 tox | NIH3T3 tox 2
C[C@H](CO)N1C[C@H](C)[C@@H](CN(C)Cc2ccc(C(F)(F)F)cc2)Oc2ccc(NC(=O)Cc3ccccc3)cc2CC1=O | 2 | 106* | -1 | 95 | 101* | -1 | 104*
C[C@@H]1CN([C@H](C)CO)C(=O)c2cccc(NC(=O)NC3CCCCC3)c2O[C@H]1CN(C)S(C)(=O)=O | / | / | 1 | / | / | / | /
CO[C@@H](CN(C)S(=O)(=O)c1ccc(Cl)cc1)[C@@H](C)CN([C@@H](C)CO)S(=O)(=O)c1cccc(Cl)c1 | 0 | 85 | -2 | / | / | / | /
C=C(C(=O)O)[C@@H]1CC[C@@]2(C)CC[C@@H](O)C(=C)C2C1 (stereo partly specified) | 0 | / | / | / | / | / | /
COCC#Cc1ccc2c(c1)O[C@H](CN(C)Cc1ccncc1)[C@@H](C)CN([C@H](C)CO)S2(=O)=O | 1 | 44 | 1 | / | / | / | /
C[C@@H]1CN([C@H](C)CO)S(=O)(=O)c2ccc(C#CC3CC3)cc2O[C@H]1CN(C)C(=O)c1cccc(F)c1 | 1 | / | 0 | / | / | / | /
COc1ccc(NC(=O)Nc2ccc3c(c2)C(=O)N([C@@H](C)CO)C[C@@H](C)[C@@H](CN(C)C(=O)Nc2cccc4ccccc24)OCCCC[C@@H](C)O3)cc1 | / | ? | -5 | 103* | 74 | 6 | -9
CC(C)NC(=O)N1CCCCN2[C@H](C1)[C@H](c1ccc(C#CC3CC3)cc1)[C@@H]2CO | / | 36 | 1 | / | / | / | /
COc1ccc(S(=O)(=O)N(C)C[C@@H]2Oc3cc(-c4cccc(F)c4)ccc3S(=O)(=O)N([C@@H](C)CO)C[C@H]2C)cc1 | 3 | / | 3 | / | / | / | /
Cc1ccc(S(=O)(=O)Nc2ccc3c(c2)C(=O)N([C@H](C)CO)C[C@@H](C)[C@H](CN(C)S(=O)(=O)c2ccc(F)cc2)OCCCC[C@@H](C)O3)cc1 | 1 | 109* | 0 | 102* | 76 | 6 | -17
COc1ccccc1NC(=O)N1CCCCN2[C@H](C1)[C@@H](c1ccc(-c3cccc(F)c3)cc1)[C@@H]2CO | / | 59 | -2 | / | / | / | /
Cc1nnc(SCC(=O)Nc2ccccc2C(=O)c2ccccc2)s1 | 0 | / | / | / | / | / | /
C[C@H]1CN([C@@H](C)CO)S(=O)(=O)c2ccc(-c3cccc(F)c3)cc2O[C@H]1CN(C)S(=O)(=O)c1ccccc1 | 0 | 119* | -1 | 99* | 106* | 42* | 62*
C[C@@H]1CN([C@H](C)CO)C(=O)c2cc(NC(=O)Nc3ccc(C(F)(F)F)cc3)ccc2O[C@H]1CN(C)Cc1ccc(-c2ccccc2)cc1 | 0 | 123* | -1 | 89 | ? | 84* | 102*
COc1cccc(-c2ccc3c(c2)O[C@@H](CN(C)Cc2cccnc2)[C@@H](C)CN([C@H](C)CO)S3(=O)=O)c1 | 2 | 91 | -1 | / | / | / | /
CCC(=O)N1C[C@@H](C)[C@@H](OC)CN(C)C(=O)c2cc(NC(=O)c3cc(C)on3)ccc2OC[C@@H]1C | 0 | 15 | -4 | / | / | / | /
Cn1c(SCC(=O)Nc2cccc(F)c2)nnc1-c1ccc(Cl)cc1 | 0 | / | / | / | / | / | /
C[C@H](CO)N1C[C@H](C)[C@@H](CN(C)Cc2cccc(F)c2)Oc2cc(-c3ccc(F)cc3)ccc2S1(=O)=O | -1 | 69 | 1 | / | / | / | /
O=C(Nc1ccc(F)cc1)N1C[C@H]2[C@@H](c3ccccc31)[C@@H](CO)N2C(=O)c1ccccc1F | / | -65 | -2 | / | / | / | /
COCC(=O)N1C[C@H](C)[C@H](OC)CN(C)C(=O)c2cc(NC(=O)NC(C)C)ccc2OC[C@@H]1C | 0 | 42 | -1 | / | / | / | /
C[C@@H]1CN([C@@H](C)CO)S(=O)(=O)c2ccc(Br)cc2O[C@@H]1CN(C)S(=O)(=O)c1ccccc1 | 0 | / | 1 | / | / | / | /
COc1ccc(S(=O)(=O)Nc2ccc3c(c2)C(=O)N([C@@H](C)CO)C[C@@H](C)[C@H](CN(C)S(=O)(=O)c2ccc(F)cc2)OCCCC[C@@H](C)O3)cc1 | 1 | 108* | 10 | 114* | 65 | 11 | 23
